pIC50: −log10 of the molar value.
Assays:
[1] = target: T1, cGMP-specific 3',5'-cyclic phosphodiesterase (Homo sapiens, UniProt O76074); experiment: Inhibition of human recombinant PDE5 after 30 mins by fluorescence polarization assay
In short: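 Recombinant human PDE5A at 12.5 units/mL was preincubated 30 min with compound or vehicle. Then 50 nM TAMRA-cGMP was added and the mix incubated 1.5 h at 30 °C. IMAP binding reagent was added for 30 min at 30 °C and fluorescence polarization read. IC50 came from a 10-concentration series in quadruplicate, fitted to a four-parameter logistic.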

[2] = target: T1, cGMP-specific 3',5'-cyclic phosphodiesterase; experiment: Inhibition of human recombinant PDE5 at 10 uM after 30 mins by fluorescence polarization assay
MDA-MB-231 [3] = experiment: Growth inhibition of human MDA-MB-231 cells after 72 hrs by luminescence assay; format: functional, cell-based; details: MDA-MB-231, 72 h
In short: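 MDA-MB-231 cells grown in RPMI 1640 with 5% FBS, 2 mM glutamine and antibiotics at 37 °C, 5% CO2. Cells were harvested at 70–90% confluence, used only if viability >95%, and seeded at 5000 cells/well. Dosing followed 18–24 h later, with final DMSO 0.1%. Viability was read after 72 h by CellTiter-Glo luminescence. IC50 came from eight concentrations in quadruplicate, fitted to a four-parameter logistic.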

MDA-MB-231 [4] = experiment: Growth inhibition of human MDA-MB-231 cells at 10 uM after 72 hrs by luminescence assay; format: functional; details: MDA-MB-231, 72 h

| pIC50 [1] | inhibition [2] | pIC50 (MDA-MB-231 [3]) | SMILES | inhibition at 10 µM (MDA-MB-231 [4]) |
| --- | --- | --- | --- | --- |
| 6.59 | 90% | 5.81 | CCN1CC(=O)N2[C@@H](c3ccc(Cl)cc3Cl)c3[nH]c4ccccc4c3C[C@@H]2C1=O | 66% |
| 5.90 | – | 5.53 | CC(C)(C)N1CC(=O)N2[C@@H](c3ccc(Cl)cc3Cl)c3[nH]c4ccccc4c3C[C@@H]2C1=O | – |
| – | 50% | 5.34 | COC(=O)[C@H]1Cc2c([nH]c3ccccc23)[C@H](c2ccc(Cl)c(Cl)c2)N1 | 100% |
| – | 25% | 7.15 | COC(=O)[C@H]1Cc2c([nH]c3ccccc23)[C@H](c2ccc(Cl)cc2Cl)N1C(=O)CCl | – |
| 6.00 | 85% | – | CCN1CC(=O)N2[C@@H](c3ccc(Cl)cc3Cl)c3[nH]c4ccccc4c3C[C@H]2C1=O | 52% |
| – | 18% | 5.16 | COC(=O)[C@@H]1Cc2c([nH]c3ccccc23)[C@H](c2ccc(Cl)c(Cl)c2)N1 | 62% |
| – | 55% | – | COC(=O)[C@@H]1Cc2c([nH]c3ccccc23)[C@H](c2ccc(Cl)cc2Cl)N1 | 50% |
| 6.42 | 99% | – | COC(=O)[C@@H]1Cc2c([nH]c3ccccc23)[C@H](c2ccc(Cl)cc2Cl)N1C(=O)CCl | 55% |
| 6.07 | 85% | – | CCN1C(=O)[C@@H]2Cc3c([nH]c4ccccc34)[C@H](c3ccc(Cl)cc3Cl)N2C1=O | 29% |
| 6.72 | 94% | – | CC(C)(C)N1CC(=O)N2[C@H](c3ccc(Cl)cc3Cl)c3[nH]c4ccccc4c3C[C@@H]2C1=O | 15% |
| – | 25% | – | COC(=O)[C@H]1Cc2c([nH]c3ccccc23)[C@@H](c2c(Cl)cccc2Cl)N1 | – |
| 5.87 | 78% | 5.59 | CC(C)(C)N1CC(=O)N2[C@@H](c3ccc(Cl)cc3Cl)c3[nH]c4ccccc4c3C[C@H]2C1=O | – |
| 5.64 | 66% | 6.25 | COC(=O)[C@H]1Cc2c([nH]c3ccccc23)[C@@H](c2ccc(Cl)cc2Cl)N1C(=O)CCl | – |
| 7.30 | 95% | – | CN1CC(=O)N2[C@H](c3ccc(Cl)cc3Cl)c3[nH]c4ccccc4c3C[C@@H]2C1=O | 10% |
| 6.59 | – | – | CC(C)(C)N1CC(=O)N2[C@H](c3ccc(Cl)cc3Cl)c3[nH]c4ccccc4c3C[C@H]2C1=O | 30% |
| 5.14 | 65% | – | COC(=O)[C@H]1Cc2c([nH]c3ccccc23)[C@@H](c2ccc(Cl)cc2Cl)N1 | 29% |
| 7.05 | 90% | – | CCN1C(=O)[C@H]2Cc3c([nH]c4ccccc34)[C@H](c3ccc(Cl)cc3Cl)N2C1=O | 54% |
| 5.38 | 75% | – | CC(C)(C)N1C(=O)[C@@H]2Cc3c([nH]c4ccccc34)[C@H](c3ccc(Cl)cc3Cl)N2C1=O | 22% |
| 7.30 | 95% | – | CN1CC(=O)N2[C@H](c3ccc(Cl)cc3Cl)c3[nH]c4ccccc4c3C[C@H]2C1=O | 23% |
| – | 38% | 5.91 | COC(=O)[C@@H]1Cc2c([nH]c3ccccc23)[C@@H](c2ccc(Cl)cc2Cl)N1C(=O)CCl | 98% |
| 6.24 | 82% | – | COC(=O)[C@@H]1Cc2c([nH]c3ccccc23)[C@@H](c2ccc(Cl)cc2Cl)N1 | 28% |
| – | 15% | – | COC(=O)[C@@H]1Cc2c([nH]c3ccccc23)[C@H](c2c(Cl)cccc2Cl)N1 | 52% |
| 8.00 | 95% | – | CCN1CC(=O)N2[C@H](c3ccc(Cl)cc3Cl)c3[nH]c4ccccc4c3C[C@H]2C1=O | 20% |
| – | 40% | 5.17 | COC(=O)[C@H]1Cc2c([nH]c3ccccc23)[C@H](c2ccc(Cl)cc2Cl)N1 | 78% |
| – | 24% | – | COC(=O)[C@@H]1Cc2c([nH]c3ccccc23)[C@@H](c2ccc(Cl)c(Cl)c2)N1 | 48% |
| – | 27% | – | COC(=O)[C@H]1Cc2c([nH]c3ccccc23)[C@@H](c2c(Cl)cccc2Cl)N1C(=O)CCl | 15% |
| 5.79 | 78% | – | COC(=O)[C@H]1Cc2c([nH]c3ccccc23)[C@@H](c2ccc(Cl)c(Cl)c2)N1 | 43% |

The remaining lines, values behind:

| SMILES | pIC50 [1] | inhibition [2] | pIC50 (MDA-MB-231 [3]) | inhibition at 10 µM (MDA-MB-231 [4]) |
| --- | --- | --- | --- | --- |
| CC(C)(C)N1CC(=O)N2[C@@H](c3ccc(Cl)c(Cl)c3)c3[nH]c4ccccc4c3C[C@@H]2C1=O | – | 30% | – | 40% |
| COC(=O)[C@H]1Cc2c([nH]c3ccccc23)[C@@H](c2ccc(Cl)c(Cl)c2)N1C(=O)CCl | – | 40% | – | – |
| CCN1C(=O)[C@@H]2Cc3c([nH]c4ccccc34)[C@H](c3c(Cl)cccc3Cl)N2C1=O | – | 37% | – | 52% |
| CCN1CC(=O)N2[C@@H](c3ccc(Cl)c(Cl)c3)c3[nH]c4ccccc4c3C[C@H]2C1=O | 5.48 | 67% | – | 35% |
| CC(C)(C)N1CC(=O)N2[C@@H](c3c(Cl)cccc3Cl)c3[nH]c4ccccc4c3C[C@H]2C1=O | – | 21% | – | 20% |
| COC(=O)[C@@H]1Cc2c([nH]c3ccccc23)[C@@H](c2ccc(Cl)c(Cl)c2)N1C(=O)CCl | – | 40% | – | 55% |
| CCN1C(=O)[C@H]2Cc3c([nH]c4ccccc34)[C@H](c3ccc(Cl)c(Cl)c3)N2C1=O | 5.54 | – | – | – |
| CCN1C(=O)[C@H]2Cc3c([nH]c4ccccc34)[C@@H](c3ccc(Cl)c(Cl)c3)N2C1=O | 6.82 | 95% | – | 50% |
| CC(C)(C)N1C(=O)[C@@H]2Cc3c([nH]c4ccccc34)[C@@H](c3ccc(Cl)c(Cl)c3)N2C1=O | 7.92 | 88% | – | 60% |
| CC(C)(C)N1CC(=O)N2[C@H](c3ccc(Cl)c(Cl)c3)c3[nH]c4ccccc4c3C[C@@H]2C1=O | – | 35% | – | 36% |
| CC(C)(C)N1C(=O)[C@@H]2Cc3c([nH]c4ccccc34)[C@H](c3c(Cl)cccc3Cl)N2C1=O | – | 25% | – | 15% |
| CC(C)(C)N1C(=O)[C@H]2Cc3c([nH]c4ccccc34)[C@H](c3ccc(Cl)c(Cl)c3)N2C1=O | 5.20 | 65% | – | 58% |
| CCCCN1CC(=O)N2[C@H](c3ccc(Cl)cc3Cl)c3[nH]c4ccccc4c3C[C@@H]2C1=O | 6.57 | 95% | – | 45% |
| CC(C)(C)N1CC(=O)N2[C@H](c3c(Cl)cccc3Cl)c3[nH]c4ccccc4c3C[C@@H]2C1=O | – | 21% | – | 16% |
| CC(C)(C)N1CC(=O)N2[C@@H](c3ccc(Cl)c(Cl)c3)c3[nH]c4ccccc4c3C[C@H]2C1=O | – | 35% | – | 58% |
| CCN1CC(=O)N2[C@H](c3ccc(Cl)c(Cl)c3)c3[nH]c4ccccc4c3C[C@@H]2C1=O | 5.87 | 80% | – | 30% |
| COC(=O)[C@@H]1Cc2c([nH]c3ccccc23)[C@H](c2c(Cl)cccc2Cl)N1C(=O)CCl | 6.14 | 67% | – | 30% |
| CCN1CC(=O)N2[C@H](c3ccc(Cl)c(Cl)c3)c3[nH]c4ccccc4c3C[C@H]2C1=O | 5.69 | 78% | – | 50% |
| CC(C)(C)N1CC(=O)N2[C@H](c3ccc(Cl)c(Cl)c3)c3[nH]c4ccccc4c3C[C@H]2C1=O | 5.90 | 85% | – | 50% |
| CCCCN1CC(=O)N2[C@H](c3ccc(Cl)cc3Cl)c3[nH]c4ccccc4c3C[C@H]2C1=O | 6.54 | 89% | – | 42% |
| CCN1C(=O)[C@@H]2Cc3c([nH]c4ccccc34)[C@H](c3ccc(Cl)c(Cl)c3)N2C1=O | 5.06 | – | 5.32 | – |
| CCN1CC(=O)N2[C@@H](c3c(Cl)cccc3Cl)c3[nH]c4ccccc4c3C[C@H]2C1=O | – | 28% | – | 24% |
| COC(=O)[C@@H]1Cc2c([nH]c3ccccc23)[C@H](c2ccc(Cl)c(Cl)c2)N1C(=O)CCl | – | 20% | – | 43% |
| CCN1CC(=O)N2[C@@H](c3ccc(Cl)c(Cl)c3)c3[nH]c4ccccc4c3C[C@@H]2C1=O | – | 45% | – | 44% |
| COC(=O)[C@H]1Cc2c([nH]c3ccccc23)[C@H](c2ccc(Cl)c(Cl)c2)N1C(=O)CCl | – | 30% | – | 50% |
| CC(C)(C)N1C(=O)[C@H]2Cc3c([nH]c4ccccc34)[C@@H](c3c(Cl)cccc3Cl)N2C1=O | – | 52% | – | 38% |
| CCN1C(=O)[C@H]2Cc3c([nH]c4ccccc34)[C@@H](c3c(Cl)cccc3Cl)N2C1=O | – | 18% | – | 55% |
| CCN1C(=O)[C@@H]2Cc3c([nH]c4ccccc34)[C@@H](c3ccc(Cl)c(Cl)c3)N2C1=O | 6.52 | 90% | – | 18% |
| CCN1CC(=O)N2[C@H](c3c(Cl)cccc3Cl)c3[nH]c4ccccc4c3C[C@@H]2C1=O | – | 40% | – | 31% |

Reference: ChEMBL document CHEMBL1649422, “Synthesis and molecular modeling of novel tetrahydro-β-carboline derivatives with phosphodiesterase 5 inhibitory and anticancer properties” (J Med Chem, 2011)
